Results as given in PubChem BioAssay.
Activity calls are given as the source filed them.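 How the source made its calls, unless noted: active means fluorescence slope higher than the sample average by over 3 SD (cut at about -0.22 in these data, passing the limit was not always enough); inactive means the rest.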

Assays:
[1] = inhibitors of TNFa-induced NFkB p65 translocation, primary screen, imaging, HUVEC, MLSMR starter and 10KST1 sets (AID 438;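 active means inhibition above 20% together with a positive visual image hit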;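 further: compound added about 3h40 before a 20 min TNFalpha stimulation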;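 on inhibition: signal is the nuclear over cytoplasmic p65 intensity ratio per well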); details: HUVEC TNFa-induced p65 nuclear translocation; cell count: measured here: nuclei count (cytotoxicity indicator), at 2.08 µM; inhibition: at 2 µM, stronger effect = higher value, 0% TNFa-plus-vehicle, 100% no-TNFa wells
[2] = reduction of polyQ htt aggregates in cells – imaging, exon1htt(103Q)mCFP cells, high-content imaging, primary screen (AID 483;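 active means visual image review flags a hit and inhibition of aggregation exceeds 20%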;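 further: compound exposure lasted 3 days before fixation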;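 on nuclei count: percent of the per-plate median nuclei count of sample wells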); details: exon1htt(103Q)mCFP cell line, aggregate imaging, at 2 µM; inhibition of aggregation: stronger effect = higher value; nuclei count: measured here: cell count, toxicity
[3] = endothelial E-selectin expression blockers – imaging, HUVEC, immunofluorescence, MLSMR starter and 10KST1 sets, primary screen (AID 487;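 active means visually confirmed hit in the image check and inhibition above 20%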;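 on inhibition: signal is fraction of cell area covered by stained E-selectin grains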;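 on nuclei count: 100% = median nuclei count of all wells on the same plate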); details: HUVEC TNFalpha-induced E-selectin immunofluorescence imaging, at 2 µM; inhibition: stronger effect = higher value; nuclei count: measured here: cell number, toxicity
[4] = biological target: Voltage-gated potassium channel subunit beta-2 (Rattus norvegicus) (UniProt P62483); assay: inhibitors of rat Kvbeta2 reductase activity – biochemical, NADPH fluorescence, primary screen (AID 622); details: recombinant KvBeta, 4-cyanobenzaldehyde reduction, at 10 µM, stronger effect = higher value;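 further: slope of raw intensity against log time taken from 70 to 1610 s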
[5] = biological target: Voltage-gated potassium channel subunit beta-2 (Rattus norvegicus) (UniProt P62483); assay: enhancers of rat Kvbeta2 NADPH turnover – biochemical, NADPH fluorescence, primary screen (AID 623;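 active means NADPH fluorescence slope more negative than the mean of all samples by about 3 SD, 99.7% confidence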;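 further: fluorescence intensity change per second fitted from 20 to 320 s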); details: Recombinant KvBeta, NADPH fluorescence decrease slope, 10 min; at 10 µM; stronger effect = lower value
[6] = biological target: Muscarinic acetylcholine receptor M4 (Homo sapiens) (UniProt P08173); assay: M4-linked GIRK flux change, two-sided – cell-based, HEK293 M4/GIRK, thallium flux, BTC-AM, M4 allosteric agonist project, primary screen (AID 625;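 active means fluorescence slope after compound addition differing from the mean of all tested samples at 99.7% confidence, mostly higher but some lower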;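 further: thallium influx through GIRK channels coupled to M4 in HEK293 cells with BTC-AM dye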); details: at 10 µM, actives lie on both sides
Summary of the method: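 Assay system: HEK293 cells with M4 receptor and GIRK channels / Controls: carbachol and DMSO controls / Schedule: 1 h dye loading, 2 min kinetic read / Technique: kinetic fluorescence with BTC-AM dye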

[7] = blockers of RIG-like receptor reporter activation – cell-based, Sendai virus stimulus, luciferase, 10K MLSCN set, TLR/RLR signaling modifier project, primary screen (AID 602276;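 active means inhibition at or above 50% at 10 µM; inactive means inhibition below 50%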;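 further: firefly luciferase from ISG56 promoter only with Renilla not read in this screen; 0% = Sendai virus plus DMSO and 100% = medium plus DMSO without virus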); details: HEK293 RL24 IRF3 luciferase reporter, at 10 µM, stronger effect = higher value
[8] = TLR3 IRF3 reporter activation blockers – cell-based, poly I:C stimulus, luciferase, 10K MLSCN set, primary screen (AID 602277;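 active means inhibition of the reporter signal at or above 50%; inactive means inhibition below 50%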); details: HEK293-TLR3 RL24 IRF3 luciferase reporter, at 10 µM, stronger effect = higher value

Sequence of Voltage-gated potassium channel subunit beta-2 (Rattus norvegicus) (P62483 whole entry, looked up): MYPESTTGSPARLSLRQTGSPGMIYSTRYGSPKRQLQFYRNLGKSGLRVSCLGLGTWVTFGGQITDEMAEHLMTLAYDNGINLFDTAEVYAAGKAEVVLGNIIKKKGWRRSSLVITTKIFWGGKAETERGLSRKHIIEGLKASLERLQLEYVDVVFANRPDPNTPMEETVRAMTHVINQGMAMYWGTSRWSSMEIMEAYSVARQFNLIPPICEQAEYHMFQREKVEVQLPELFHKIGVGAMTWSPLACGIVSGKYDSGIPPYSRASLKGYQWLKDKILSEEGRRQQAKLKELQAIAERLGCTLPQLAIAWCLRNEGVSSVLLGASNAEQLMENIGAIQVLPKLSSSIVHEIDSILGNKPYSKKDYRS
Sequence of Muscarinic acetylcholine receptor M4 (Homo sapiens) (P08173 whole entry, looked up): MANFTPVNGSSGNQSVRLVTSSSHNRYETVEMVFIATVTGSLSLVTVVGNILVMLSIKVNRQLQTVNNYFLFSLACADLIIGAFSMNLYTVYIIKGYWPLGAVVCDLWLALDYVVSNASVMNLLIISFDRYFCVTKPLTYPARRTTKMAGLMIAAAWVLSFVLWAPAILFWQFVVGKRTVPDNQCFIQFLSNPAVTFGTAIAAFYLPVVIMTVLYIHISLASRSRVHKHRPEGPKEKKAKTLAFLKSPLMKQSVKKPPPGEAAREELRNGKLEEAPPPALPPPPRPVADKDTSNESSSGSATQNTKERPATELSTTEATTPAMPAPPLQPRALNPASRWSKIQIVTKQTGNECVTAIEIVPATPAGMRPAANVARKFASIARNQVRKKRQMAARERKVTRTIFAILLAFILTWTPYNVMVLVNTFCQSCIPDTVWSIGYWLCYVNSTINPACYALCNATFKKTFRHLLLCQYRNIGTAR

SMILES	cell count [1]	inhibition [1]	inhibition of aggregation [2]	nuclei count [2] [%]	inhibition [3]	nuclei count [3] [%]	fluorescence slope [4]	NADPH fluorescence slope [5]	fluorescence slope [6]	inhibition [7]	inhibition [8]
CC(C)=CC(=O)Nc1ccc(Br)cc1	670	-11.9% (inactive)	-6.6% (inactive)	73.9	5.2% (inactive)	91.1	-0.582 (inactive)	-1.3e-05 (inactive)	0.00668 (inactive)	-88% (inactive)	-158% (inactive)
CCOC(=O)c1cc2sccc2n1CC(=O)Nc1ccc(OC)cc1OC	550	-28.2% (inactive)	2.8% (inactive)	96.6	-22.6% (inactive)	107	-0.542 (inactive)	5.3e-06 (inactive)	0.00418 (inactive)	19% (inactive)	32.5% (inactive)
C=C(C)c1cccc(C(C)(C)NC(=O)Nc2ncccn2)c1	472	-4.3% (inactive)	1.6% (inactive)	106	-0.4% (inactive)	99.6	-0.601 (inactive)	-1.1e-05 (inactive)	0.00622 (inactive)	-42.4% (inactive)	98.6% (active)
CC(C)CNC(=O)c1ccccc1NC(=O)CN(c1ccc2c(c1)OCCO2)S(C)(=O)=O	330	6% (inactive)	-12.9% (inactive)	97.5	-0.7% (inactive)	105	-0.574 (inactive)	2.6e-05 (inactive)	0.00389 (inactive)	0.301% (inactive)	0.167% (inactive)
CC1=C(C#N)C(=O)NC(C)(C)C1	410	4.1% (inactive)	-3.7% (inactive)	100	6.4% (inactive)	109	-0.413 (inactive)	1.8e-05 (inactive)	0.00867 (inactive)	13.9% (inactive)	21.4% (inactive)
CNC(=O)CN(c1cc(C)ccc1OC)S(=O)(=O)c1ccc(C)cc1	317	5% (inactive)	-22% (inactive)	107	6.9% (inactive)	105	-0.563 (inactive)	-1.4e-05 (inactive)	0.00434 (inactive)	5.72% (inactive)	6.94% (inactive)
COc1ccccc1NC(=O)C1=C(C)Nc2ncnn2C1c1ccc(C)o1 (centres undefined)	355	14.6% (inactive)	24.5% (inactive)	90.6	56.5% (inactive)	85.1	-0.554 (inactive)	-0.000118 (inactive)	0.00338 (inactive)	19.9% (inactive)	20.2% (inactive)
CCOC(=O)C1CCCN(c2nc3ccccc3nc2C(C#N)C(=O)NCc2ccccc2)C1 (centres undefined)	703	9.6% (inactive)	-4.3% (inactive)	103	-40% (inactive)	126	-0.459 (inactive)	-2.8e-05 (inactive)	0.00538 (inactive)	7.48% (inactive)	12.6% (inactive)
O=C(OCc1cccs1)c1ccccc1NS(=O)(=O)c1ccc2c(c1)OCCO2	709	-6.7% (inactive)	10.3% (inactive)	84.5	9.5% (inactive)	108	-0.626 (inactive)	-2.4e-05 (inactive)	0.00639 (inactive)	3.25% (inactive)	-18.1% (inactive)
Cn1cnnc1Sc1nc2c(c(=O)n(C)c(=O)n2C)n1C	613	-33.7% (inactive)	11.6% (inactive)	90.4	-50.7% (inactive)	100	-0.547 (inactive)	2.3e-05 (inactive)	0.00524 (inactive)	-1.17% (inactive)	9.62% (inactive)
Cc1ccc2nc(SCC(=O)NCc3ccco3)c(C#N)cc2c1	388	-4.7% (inactive)	17.5% (inactive)	100	1.8% (inactive)	99.6	-0.592 (inactive)	1.6e-05 (inactive)	0.00711 (inactive)	-4.71% (inactive)	-2.98% (inactive)
CCCCn1nnnc1SCC(=O)N1CCN(C(=O)c2ccco2)CC1	247	2.6% (inactive)	22.3% (inactive)	72.2	15.1% (inactive)	83.9	-0.463 (inactive)	-3e-05 (inactive)	0.00637 (inactive)	7.65% (inactive)	15.6% (inactive)
Cc1ccc(CNC(=O)CCCn2c(=O)c3ccccc3n(CC(=O)NCc3ccco3)c2=O)cc1	451	-11.1% (inactive)	-4% (inactive)	114	-76.5% (inactive)	97.1	-0.509 (inactive)	-0.000209 (inactive)	0.00296 (inactive)	-6.73% (inactive)	-15.2% (inactive)
CCCCCc1c(O)c2ccccc2[nH]c1=O	596	-9.8% (inactive)	-15.9% (inactive)	109	-4.6% (inactive)	87	-0.565 (inactive)	-9.6e-05 (inactive)	0.00337 (inactive)	11.7% (inactive)	13.8% (inactive)
